In ChEMBL document CHEMBL3259692, “Inhibition of biofilm formation by conformationally constrained indole-based analogues of the marine alkaloid oroidin” (2014):
Calls of active or inactive are those of the source. The calls are words filed in the database; no cut-off is given here.

Assays:
Staphylococcus aureus [1] = assay: Antimicrobial activity against methicillin-resistant Staphylococcus aureus 25762 assessed as biofilm formation at 100 uM after 48 hrs by crystal violet staining-based spectrophotometry relative to control; type: functional
Staphylococcus aureus [2] = assay: Antimicrobial activity against methicillin-resistant Staphylococcus aureus 25762 assessed as inhibition of biofilm formation after 48 hrs by crystal violet staining-based spectrophotometry; type: functional
Streptococcus mutans [3] = assay: Antimicrobial activity against Streptococcus mutans 240 assessed as biofilm formation at 100 uM after 48 hrs by crystal violet staining-based spectrophotometry relative to control; type: functional
Summary of the method: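 Single-concentration screen in a modified biofilm-formation assay. Compound at 100 µM. Biofilm formed is expressed as a percentage of the negative control. Values are the mean of three independent experiments.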

Streptococcus mutans [4] = assay: Antimicrobial activity against Streptococcus mutans 240 assessed as inhibition of biofilm formation after 48 hrs by crystal violet staining-based spectrophotometry; type: functional
Pseudomonas aeruginosa = assay: Antimicrobial activity against Pseudomonas aeruginosa 6121 assessed as inhibition of biofilm formation after 24 hrs by crystal violet staining-based spectrophotometry; type: functional, organism-based

SMILES | Activity (Staphylococcus aureus [1]) | MBIC50 (Staphylococcus aureus [2]) | Activity (Streptococcus mutans [3]) | MBIC50 (Streptococcus mutans [4]) | inhibition (Pseudomonas aeruginosa)
Nc1nc(/C=C/CNC(=O)c2cc3cc(F)ccc3[nH]2)c[nH]1 | 8.1% | 60 µM | 18.7% | 60 µM | inactive
CC(C)(C)OC(=O)n1cc(-c2cccc(NC(=O)c3cc4cc(N)ccc4[nH]3)c2)nc1N | inactive | – | inactive | – | inactive
Cl.Nc1nc(-c2ccc(NC(=O)c3cc4cc(Cl)ccc4[nH]3)cc2)c[nH]1 | inactive | – | 38.2% | – | inactive
Cl.Nc1nc(-c2cccc(NC(=O)c3cc4cc([N+](=O)[O-])ccc4[nH]3)c2)c[nH]1 | inactive | – | 33.3% | – | inactive
Cl.Nc1nc(-c2cccc(NC(=O)c3cc4ccccc4[nH]3)c2)c[nH]1 | 13.9% | – | 14.2% | – | inactive
Cl.Nc1nc(-c2cccc(NC(=O)c3cc4sccc4[nH]3)c2)c[nH]1 | 23% | 90 µM | 10.1% | 60 µM | inactive
CC(C)(C)OC(=O)n1cc(-c2cccc(NC(=O)c3cc4ccccc4[nH]3)c2)nc1N | inactive | – | 30.6% | – | inactive
Cl.Nc1nc(-c2cccc(NC(=O)c3c[nH]c4ccccc34)c2)c[nH]1 | inactive | – | 23.9% | – | inactive
Nc1ccc2[nH]c(C(=O)Nc3cccc(-c4c[nH]c(N)n4)c3)cc2c1 | inactive | – | inactive | – | inactive
Cl.Nc1nc(-c2ccc(NC(=O)c3cc4ccccc4[nH]3)cc2)c[nH]1 | 11.1% | 90 µM | 8.1% | 60 µM | inactive
Cl.Nc1nc(-c2cccc(NC(=O)c3cc4cc(F)ccc4[nH]3)c2)c[nH]1 | inactive | – | 8.7% | – | inactive
Cl.Nc1nc(-c2cccc(NC(=O)c3cc4cc(OCc5ccccc5)ccc4[nH]3)c2)c[nH]1 | 31.4% | – | 8.2% | – | inactive
Cl.Nc1nc(-c2cccc(NC(=O)c3cc4cc(Cl)ccc4[nH]3)c2)c[nH]1 | 44% | – | 6.8% | – | inactive
CC(C)(C)OC(=O)n1cc(-c2cccc(NC(=O)c3cc4cc(OC(F)(F)F)ccc4[nH]3)c2)nc1N | inactive | – | inactive | – | inactive
Nc1ncc(/C=C/CNC(=O)c2cc(Br)c(Br)[nH]2)[nH]1 [OROIDIN] | inactive | – | 18% | – | –
Nc1nc(/C=C/CNC(=O)c2cc3ccccc3[nH]2)c[nH]1 | inactive | – | inactive | – | inactive
CNc1nc(-c2cccc(NC(=O)c3cc4ccccc4[nH]3)c2)c[nH]1.Cl | 19.1% | 70 µM | 8.8% | 80 µM | inactive
CC(C)(C)OC(=O)n1cc(-c2cccc(NC(=O)c3cc4cc(O)ccc4[nH]3)c2)nc1N | inactive | – | 57.6% | – | inactive
COc1ccc2[nH]c(C(=O)Nc3cccc(-c4c[nH]c(N)n4)c3)cc2c1.Cl | inactive | – | 10.5% | – | inactive
Cl.Nc1nc(-c2ccc(NC(=O)c3cc4cc(F)ccc4[nH]3)cc2)c[nH]1 | 10.9% | 60 µM | 3.9% | 50 µM | inactive
Cl.Nc1nc(-c2cccc(NC(=O)c3cc4cc(O)ccc4[nH]3)c2)c[nH]1 | inactive | – | 53.4% | – | inactive
